From ChEMBL document CHEMBL1131634, “Axially chiral N-benzyl-N,7-dimethyl-5-phenyl-1, 7-naphthyridine-6-carboxamide derivatives as tachykinin NK1 receptor antagonists: determination of the absolute stereochemical requirements” (J Med Chem, 1998) come the findings set out here.

In one assay the target is Substance-P receptor (Homo sapiens, UniProt P25103). The assay is described as follows: Binding affinity at Tachykinin receptor 1 by measuring its ability to inhibit [125I]BH-SP binding in human IM-9 cells (Lymphoblast cells). Format: cell-based.
Sequence of Substance-P receptor (P25103 whole entry): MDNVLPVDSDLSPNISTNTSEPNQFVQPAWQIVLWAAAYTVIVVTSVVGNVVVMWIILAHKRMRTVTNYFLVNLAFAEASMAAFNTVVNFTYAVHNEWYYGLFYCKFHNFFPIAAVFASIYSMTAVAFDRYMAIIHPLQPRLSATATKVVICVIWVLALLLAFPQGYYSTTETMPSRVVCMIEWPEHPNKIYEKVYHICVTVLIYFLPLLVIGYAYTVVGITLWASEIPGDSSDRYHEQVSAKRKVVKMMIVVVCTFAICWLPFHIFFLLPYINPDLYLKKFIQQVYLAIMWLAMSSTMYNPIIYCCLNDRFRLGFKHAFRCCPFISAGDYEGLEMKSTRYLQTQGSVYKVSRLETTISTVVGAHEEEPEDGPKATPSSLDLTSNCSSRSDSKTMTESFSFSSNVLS
Assay [1] has as its system Cavia porcellus. As to the kind of experiment: In vivo inhibition of capsaicin-induced plasma extravasation in guinea pig trachea on intravenous administration. Type of assay: functional. The method in brief:
(§1)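 Guinea pigs received compound iv or po before capsaicin challenge, and tracheal plasma extravasation was measured. ID50 was derived from 5–8 animals per dose and reported with 95% confidence limits.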

Assay [2] relates to Cavia porcellus. As to the kind of experiment: In vivo inhibition of capsaicin-induced plasma extravasation in guinea pig trachea on peroral administration. Type of assay: functional. The conditions noted are these: po. The method, boiled down: as §1
Assay [3] deals with Cavia porcellus. The assay is described as follows: In vivo inhibition (percentage) of capsaicin-induced plasma extravasation in guinea pig trachea on intravenous administration at 1.0 mg/kg. Format: functional. The method in brief:
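Guinea pigs were given a single iv dose of 1.0 mg/kg. Capsaicin-induced tracheal plasma extravasation was then measured, with percent inhibition reported (n = 5 or 6).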

With `Cc1ccc(-c2c(C(=O)N(C)[C@H](C)c3ccccc3)n(C)c(=O)c3ncccc23)cc1`, the IC50 at Substance-P receptor is 130 nM. Turning to `Cc1ccc(-c2c(C(=O)N(C)[C@@H](C)c3cc(C(F)(F)F)cc(C(F)(F)F)c3)n(C)c(=O)c3ncccc23)cc1` (stereo in doubt; 3a-A) [7-METHYL-8-OXO-5-P-TOLYL-7,8-DIHYDRO-[1,7]NAPHTHYRIDINE-6-CARBOXYLIC ACID (S)-[(S)-1-(3,5-BIS-TRIFLUOROMETHYL-PHENYL)-ETHYL]-METHYL-AMIDE (ENANTIOMERIC MIX)], the median effective dose (ED50) with Cavia porcellus [1] stood at 0.0093 mg/kg; in the assay on Cavia porcellus [2], 0.0677 mg/kg. Further, at Substance-P receptor, the IC50 is 0.8 nM. Compound `Cc1ccc(-c2c(C(=O)N(C)[C@@H](C)c3cc(C(F)(F)F)cc(C(F)(F)F)c3)n(C)c(=O)c3ncccc23)cc1` (stereo in doubt; 3a-B) [7-METHYL-8-OXO-5-P-TOLYL-7,8-DIHYDRO-[1,7]NAPHTHYRIDINE-6-CARBOXYLIC ACID (S)-[(S)-1-(3,5-BIS-TRIFLUOROMETHYL-PHENYL)-ETHYL]-METHYL-AMIDE (ENANTIOMERIC MIX)] came in with an inhibition in vivo at 1 mg/kg in the assay with Cavia porcellus [3] of 61.8%. In addition, the IC50 on Substance-P receptor stood at 44 nM.

Consider `Cc1ccc(-c2c(C(=O)N(C)[C@H](C)c3cc(C(F)(F)F)cc(C(F)(F)F)c3)n(C)c(=O)c3ncccc23)cc1` (stereo in doubt; 3b-A) [7-METHYL-8-OXO-5-P-TOLYL-7,8-DIHYDRO-[1,7]NAPHTHYRIDINE-6-CARBOXYLIC ACID (S)-[(R)-1-(3,5-BIS-TRIFLUOROMETHYL-PHENYL)-ETHYL]-METHYL-AMIDE (ENANTIOMERIC MIX)], for which it took a dose of 0.412 mg/kg to reach the 50% effect level with Cavia porcellus [1] (ED50). The compound also came in with an IC50 at Substance-P receptor of 19 nM.

Compound `Cc1ccc(-c2c(C(=O)N(C)[C@H](C)c3cc(C(F)(F)F)cc(C(F)(F)F)c3)n(C)c(=O)c3ncccc23)cc1` (stereo in doubt; 3b-B) [7-METHYL-8-OXO-5-P-TOLYL-7,8-DIHYDRO-[1,7]NAPHTHYRIDINE-6-CARBOXYLIC ACID (S)-[(R)-1-(3,5-BIS-TRIFLUOROMETHYL-PHENYL)-ETHYL]-METHYL-AMIDE (ENANTIOMERIC MIX)] gave an inhibition in vivo at 1 mg/kg with Cavia porcellus [3] of 6.9%. The same compound displayed an IC50 on Substance-P receptor of 620 nM. Compound `Cc1ccc(-c2c(C(=O)N(C)Cc3cc(C(F)(F)F)cc(C(F)(F)F)c3)n(C)c(=O)c3ncccc23)cc1` [7-METHYL-8-OXO-5-P-TOLYL-7,8-DIHYDRO-[1,7]NAPHTHYRIDINE-6-CARBOXYLIC ACID (3,5-BIS-TRIFLUOROMETHYL-BENZYL)-METHYL-AMIDE (STRUCTURAL MIX)] had a median effective dose (ED50) with Cavia porcellus [2] of 0.11 mg/kg.

As a reminder, the IC50 is the concentration needed to halve the response being measured. Higher therefore signals weaker potency in that assay. One may read the ED50 as the dose at which the effect has come halfway, by size or by number of responders. High values mean a need for a large dose, low ones an effect at a small dose. Usually inhibition in vivo stands for the percentage by which the read-out fell short of the control. Higher therefore signals a strong effect.
